Measurements as given in ChEMBL document CHEMBL1140608 (J Med Chem, 2007).

Columns and labels:
[1] = target: T1, ATP-dependent translocase ABCB1 (Homo sapiens, UniProt P08183); assay: Inhibition of human Pgp in anthracycline-resistant K562 cells assessed as drug level causing half maximal increase in nuclear concentration of pirarubicin; format: cell-based; details: read-out: Activity
[2] = target: T1, ATP-dependent translocase ABCB1; assay: Inhibition of human Pgp in anthracycline-resistant K562 cells assessed as drug level causing maximal increase in nuclear concentration of pirarubicin relative to control; format: cell-based
How it was run: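 Anthracycline-resistant erythroleukemia K562 cells were incubated with pirarubicin, and its uptake was followed by continuous spectrofluorometry (λex 480 nm, λem 590 nm). R is the fractional increase in nuclear pirarubicin with inhibitor: 0 without inhibitor, 1 when it equals sensitive cells. Rmax is the maximal achievable increase. [I]0.5 is the inhibitor concentration giving R = 0.5.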

T1 sequence (P08183 whole entry): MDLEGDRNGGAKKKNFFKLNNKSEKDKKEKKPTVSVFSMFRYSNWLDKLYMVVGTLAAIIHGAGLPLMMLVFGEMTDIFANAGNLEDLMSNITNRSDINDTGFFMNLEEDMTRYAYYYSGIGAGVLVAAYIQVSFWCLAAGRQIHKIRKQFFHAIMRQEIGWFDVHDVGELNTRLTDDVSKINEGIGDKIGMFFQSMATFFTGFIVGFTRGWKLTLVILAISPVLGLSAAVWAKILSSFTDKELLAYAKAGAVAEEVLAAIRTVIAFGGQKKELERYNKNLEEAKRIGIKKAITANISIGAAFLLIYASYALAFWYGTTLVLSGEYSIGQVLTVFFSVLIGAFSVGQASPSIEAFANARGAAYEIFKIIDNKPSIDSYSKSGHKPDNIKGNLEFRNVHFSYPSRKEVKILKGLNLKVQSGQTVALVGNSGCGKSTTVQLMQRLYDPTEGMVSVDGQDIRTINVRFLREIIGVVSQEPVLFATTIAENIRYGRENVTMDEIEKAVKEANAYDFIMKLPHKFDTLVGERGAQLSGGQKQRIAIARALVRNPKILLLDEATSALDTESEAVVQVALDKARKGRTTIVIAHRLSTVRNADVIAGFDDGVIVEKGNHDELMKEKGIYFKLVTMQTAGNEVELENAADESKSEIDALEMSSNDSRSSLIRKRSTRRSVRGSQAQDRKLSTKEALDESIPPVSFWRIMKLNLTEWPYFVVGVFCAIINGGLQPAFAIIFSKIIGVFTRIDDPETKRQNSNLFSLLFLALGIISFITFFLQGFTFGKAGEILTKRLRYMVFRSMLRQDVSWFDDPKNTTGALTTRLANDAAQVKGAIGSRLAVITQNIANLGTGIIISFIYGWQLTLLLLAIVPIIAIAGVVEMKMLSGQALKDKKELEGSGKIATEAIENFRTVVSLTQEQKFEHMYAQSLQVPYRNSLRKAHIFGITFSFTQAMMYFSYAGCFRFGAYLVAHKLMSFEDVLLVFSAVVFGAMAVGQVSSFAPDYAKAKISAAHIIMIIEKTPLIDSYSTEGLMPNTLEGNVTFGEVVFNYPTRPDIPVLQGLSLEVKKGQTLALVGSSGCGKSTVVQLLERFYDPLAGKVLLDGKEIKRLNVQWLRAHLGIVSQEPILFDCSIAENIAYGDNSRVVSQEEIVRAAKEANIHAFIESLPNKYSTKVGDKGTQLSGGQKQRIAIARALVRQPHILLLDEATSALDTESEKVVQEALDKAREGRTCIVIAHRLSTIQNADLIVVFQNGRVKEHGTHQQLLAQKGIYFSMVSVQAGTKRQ

SMILES: COc1cc(/C=C/C(=O)OCCCN(C)CCCOC(=O)c2cc(OC)c(OC)c(OC)c2)cc(OC)c1OC
- IC50 [1]: 600 nM
- Activity [2]: 0.9

SMILES: COc1cc(C(=O)OCCCN(C)CCCOC(=O)c2c3ccccc3cc3ccccc23)cc(OC)c1OC
- IC50 [1]: 280 nM
- Activity [2]: 0.71

SMILES: COc1cc(/C=C/C(=O)OC2CCC(N(C)C3CCC(OC(=O)c4cc(OC)c(OC)c(OC)c4)CC3)CC2)cc(OC)c1OC (cis isomer)
- IC50 [1]: 30 nM
- Activity [2]: 0.8

SMILES: COc1cc(/C=C/C(=O)OC2CCC(N(C)C3CCC(OC(=O)c4cc(OC)c(OC)c(OC)c4)CC3)CC2)cc(OC)c1OC (mixture of isomers; cis)
- IC50 [1]: 90 nM
- Activity [2]: 0.85

SMILES: COc1cc(C(=O)OC2CCC(N(C)C3CCC(OC(=O)c4c5ccccc5cc5ccccc45)CC3)CC2)cc(OC)c1OC (mixture of isomers; cis)
- IC50 [1]: 300 nM
- Activity [2]: 0.95

SMILES: COc1cc(/C=C/C(=O)OC2CCC(N(C)C3CCC(OC(=O)c4cc(OC)c(OC)c(OC)c4)CC3)CC2)cc(OC)c1OC (mixture of isomers; trans)
- IC50 [1]: 10 nM
- Activity [2]: 0.98

SMILES: COc1cc(C(=O)OC2CCC(N(C)C3CCC(OC(=O)c4c5ccccc5cc5ccccc45)CC3)CC2)cc(OC)c1OC (mixture of isomers; trans)
- IC50 [1]: 160 nM
- Activity [2]: 0.78

SMILES: COc1cc(/C=C/C(=O)OC2CCC(N(C)C3CCC(OC(=O)c4cc(OC)c(OC)c(OC)c4)CC3)CC2)cc(OC)c1OC (stereo in doubt)
- IC50 [1]: 320 nM
- Activity [2]: 0.81

SMILES: COc1cc(C(=O)OC2CCC(N(C)C3CCC(OC(=O)c4c5ccccc5cc5ccccc45)CC3)CC2)cc(OC)c1OC (stereo in doubt)
- IC50 [1]: 180 nM
- Activity [2]: 0.79

SMILES: COc1cc(C(=O)OC2CCC(N(C)C3CCC(OC(=O)c4c5ccccc5cc5ccccc45)CC3)CC2)cc(OC)c1OC (trans isomer)
- IC50 [1]: 300 nM
- Activity [2]: 0.88
